The whole screen tested about 330,000 compounds, of which about 2,400 (0.73%) were called active. The calls were made as follows: active = inhibition of at least 40% at 20 µM; inactive = the rest. The full list was thinned out, with actives kept by preference.
target: Apoptotic protease-activating factor 1 (Homo sapiens) (UniProt O14727); experiment: inhibitors of human Apaf-1 apoptosome, primary screen, biochemical, DEVD-Rh110 fluorescence, uHTS (AID 489030); details: reconstituted apoptosome caspase-3 activity, at 20 µM, hits give high values;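 also: plate controls were DMSO wells for no effect and DEVD-CHO caspase inhibitor wells for full effect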
Sequence (O14727 whole entry, looked up): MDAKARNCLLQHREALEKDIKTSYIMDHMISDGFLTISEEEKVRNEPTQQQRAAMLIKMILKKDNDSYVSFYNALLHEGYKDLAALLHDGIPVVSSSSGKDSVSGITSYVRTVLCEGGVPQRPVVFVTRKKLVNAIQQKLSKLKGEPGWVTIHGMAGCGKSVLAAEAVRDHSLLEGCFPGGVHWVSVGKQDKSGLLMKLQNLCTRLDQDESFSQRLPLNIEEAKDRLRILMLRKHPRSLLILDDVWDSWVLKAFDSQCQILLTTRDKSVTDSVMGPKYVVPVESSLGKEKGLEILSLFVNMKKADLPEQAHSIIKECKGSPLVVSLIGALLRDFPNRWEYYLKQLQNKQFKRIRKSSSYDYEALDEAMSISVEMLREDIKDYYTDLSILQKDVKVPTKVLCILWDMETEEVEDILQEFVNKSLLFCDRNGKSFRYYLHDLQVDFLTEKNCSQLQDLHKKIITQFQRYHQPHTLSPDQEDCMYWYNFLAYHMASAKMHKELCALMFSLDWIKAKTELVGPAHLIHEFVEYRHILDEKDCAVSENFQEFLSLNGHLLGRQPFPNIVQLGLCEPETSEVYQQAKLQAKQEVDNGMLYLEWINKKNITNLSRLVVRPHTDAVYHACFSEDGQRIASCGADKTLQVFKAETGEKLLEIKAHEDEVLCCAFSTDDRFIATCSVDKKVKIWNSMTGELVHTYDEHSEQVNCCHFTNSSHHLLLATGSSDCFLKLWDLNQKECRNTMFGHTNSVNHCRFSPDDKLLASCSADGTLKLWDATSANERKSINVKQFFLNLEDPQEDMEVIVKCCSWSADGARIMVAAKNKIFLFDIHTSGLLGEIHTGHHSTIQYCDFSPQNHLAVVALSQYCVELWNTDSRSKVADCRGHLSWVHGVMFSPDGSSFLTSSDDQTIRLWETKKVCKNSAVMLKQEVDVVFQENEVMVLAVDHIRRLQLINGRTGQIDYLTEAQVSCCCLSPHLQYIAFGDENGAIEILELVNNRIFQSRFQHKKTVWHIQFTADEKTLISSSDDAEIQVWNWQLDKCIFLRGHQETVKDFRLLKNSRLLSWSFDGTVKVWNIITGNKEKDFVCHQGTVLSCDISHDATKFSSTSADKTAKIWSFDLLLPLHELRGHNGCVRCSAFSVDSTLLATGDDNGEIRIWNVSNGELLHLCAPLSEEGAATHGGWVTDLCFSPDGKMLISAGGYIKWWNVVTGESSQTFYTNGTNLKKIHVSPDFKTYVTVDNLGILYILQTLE
Procedure, shortened: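 System: reconstituted apoptosome with Apaf-1, cytochrome c, caspase-9, procaspase-3, dATP; Signal: Rh110 fluorescence intensity; Schedule: 30 min compound preincubation, 50 min activation, room temperature; Reagent: cytochrome c trigger plus (Z-DEVD)2-Rh110 caspase-3 substrate.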

SMILES	inhibition
O=C1CCNCCN1[C@H](CO)Cc1ccccc1	-9.83% (inactive)
CCOC(=O)COn1c(=O)c(-c2ccc(OCC)cc2)[n+]([O-])c2ccccc21	9.6% (inactive)
COc1cccc2sc3cc(NCC[C@@H]4CCCN4C)ccc3c(=O)c12	39.7% (inactive)
CCOC(=O)c1ccc(NC(=O)c2c(N)n(C)c(=O)[nH]c2=O)cc1	-13.8% (inactive)
Cc1ccc2nc(N3CCN(C(=O)c4ccco4)CC3)sc2c1	41.9% (active)
O=C(CS(=O)(=O)c1cn(Cc2cccc(F)c2)c2ccccc12)N1CCCCC1	18.4% (inactive)
O=C(CCNS(=O)(=O)c1ccccc1)NCCSc1ccc(Br)cc1	58.6% (active)
CC1=C(C(=O)OC(C)(C)C)C(c2ccc(Br)cc2)NC(=O)N1CCCC(=O)O (centres undefined)	-6.71% (inactive)
COc1cccc(-c2sc3ccc(OC)cc3c2-c2ccc(OCCN3CCCCC3)cc2)c1	61.8% (active)
O=C(CCC(=O)OCC(F)(F)C(F)F)NCc1ccccc1	-13% (inactive)
Cc1ccc2c(c1)C1CN(C)CCC1N2S(=O)(=O)c1cccc(F)c1 (centres undefined)	1.11% (inactive)
Oc1ccc(N=Cc2c(O)ccc3ccccc23)cc1	87.2% (active)
CCOc1[nH]n(-c2ccc(Cl)cc2)c(=O)c1C=Nc1ccc(O)cc1	66.9% (active)
COc1ccc(N2CCN(c3ccc([N+](=O)[O-])nc3)CC2)cc1	-5.77% (inactive)
COC(=O)c1ccc(S(=O)(=O)N2CCC(c3nc4ccccc4o3)CC2)cc1	-25.7% (inactive)
CCOc1ccc(N2CC(C(=O)NCc3ccccn3)CC2=O)cc1 (centres undefined)	1.44% (inactive)
COc1cc(/C=C2/C(=O)NN(c3cccc(Cl)c3)C2=O)cc(Br)c1O	5.53% (inactive)
CCC(=O)NCc1cc(-c2nn(C)c(=O)c3ccccc23)ccc1OC	-10.9% (inactive)
C=CC[C@@H](CC(=O)N[C@H](CO)Cc1ccccc1)C(=O)N[C@H](C)COC(=O)[C@@H](CC=C)Cc1ccc(F)cc1	23% (inactive)
COC(=O)[C@@H](Cc1ccccc1)NC(=O)NCCc1ccccc1	-5.88% (inactive)
COc1cc(CC(=O)N/N=C/c2ccccc2)c([N+](=O)[O-])cc1OC	8.78% (inactive)
O=C(Cn1nc(CNc2ccc(Cl)cc2)[n+]2c1CCCCC2)c1ccc(Cl)cc1	15.2% (inactive)
C/C(=N\NC(=O)CNc1cccc2ccccc12)c1ccc(Br)s1	90.2% (active)
C#CCOCCOCCOCCNc1nc(N2CCN(C(=O)[C@H](C(C)C)n3cc(CCO)nn3)CC2)nc(N2CCN(C(=O)[C@H]([C@@H](C)CC)n3cc(CCCN=C(N)N)nn3)CC2)n1	0.78% (inactive)

From PubChem BioAssay AID489030 (Sanford-Burnham Center for Chemical Genomics, 2010)
